Experimental data as given in article PMC2606940 (The Journal of General Physiology, 2009).
Residue numbers refer to the chain shown, from its start. Like-named read-outs stand apart in the source and are kept apart here.

Assays:
Assay type in all cases: cell-based
[1] = target: T1, CLC-0 E166C mutant (E127/K519) (Torpedo marmorata, UniProt P21564, C212S/E166C); conditions: for IC50: read-out: Apparent affinity (K1/2)
T1 sequence (P21564 1-805 E166C/C212S): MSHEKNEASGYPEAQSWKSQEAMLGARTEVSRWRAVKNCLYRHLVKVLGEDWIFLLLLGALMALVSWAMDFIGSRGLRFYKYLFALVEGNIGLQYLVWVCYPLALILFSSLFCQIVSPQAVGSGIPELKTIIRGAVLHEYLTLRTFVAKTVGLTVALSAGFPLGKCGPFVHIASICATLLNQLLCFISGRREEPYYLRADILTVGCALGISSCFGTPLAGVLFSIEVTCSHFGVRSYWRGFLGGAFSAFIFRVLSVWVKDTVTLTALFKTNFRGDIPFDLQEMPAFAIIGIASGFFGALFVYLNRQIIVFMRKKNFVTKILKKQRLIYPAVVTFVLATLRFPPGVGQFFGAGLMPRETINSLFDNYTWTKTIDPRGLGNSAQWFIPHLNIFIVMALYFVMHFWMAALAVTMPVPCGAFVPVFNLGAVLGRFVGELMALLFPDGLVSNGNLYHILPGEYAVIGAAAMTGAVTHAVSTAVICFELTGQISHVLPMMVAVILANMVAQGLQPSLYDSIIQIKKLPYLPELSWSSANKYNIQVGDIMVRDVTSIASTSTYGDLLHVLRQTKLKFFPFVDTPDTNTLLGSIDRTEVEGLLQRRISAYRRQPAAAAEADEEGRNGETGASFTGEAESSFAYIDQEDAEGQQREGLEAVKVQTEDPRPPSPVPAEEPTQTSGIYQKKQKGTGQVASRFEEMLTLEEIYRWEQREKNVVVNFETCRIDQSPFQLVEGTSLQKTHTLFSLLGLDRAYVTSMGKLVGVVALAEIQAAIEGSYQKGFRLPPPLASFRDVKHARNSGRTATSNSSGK
Method in brief: (§1)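 CLC-0 mutants in the C212S background were transfected into HEK293 cells with lipofectamine and recorded 1–3 d later as excised inside-out patches. Both sides held 130 mM NaCl, 5 mM MgCl2, 10 mM HEPES and 1 mM EGTA, pH 7.4. CPA was perfused continuously onto the cytoplasmic face. Steady-state current over the last 10 ms was normalized to bracketing blocker-free controls and fitted to a Langmuir function for K1/2. Values are mean ± SEM of ~4–6 patches.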

CLC-0 E166H mutant = target: T2, CLC-0 E166H mutant (Torpedo marmorata, UniProt P21564, C212S/E166H); conditions: read-out: Apparent affinity (K1/2)
T2 sequence (P21564 1-805 E166H/C212S): T1 sequence (P21564 1-805 E166C/C212S) with C166H
Method in brief: as §1

CLC-0 E166I mutant = target: T3, CLC-0 E166I mutant (Torpedo marmorata, UniProt P21564, C212S/E166I); conditions: read-out: Apparent affinity (K1/2)
T3 sequence (P21564 1-805 E166I/C212S): T1 sequence (P21564 1-805 E166C/C212S) with C166I
Method in brief: as §1

Compound | IC50 ([1]; −40 mV) | IC50 ([1]; −60 mV) | IC50 ([1]; −80 mV) | IC50 ([1]; −100 mV) | IC50 ([1]; −120 mV) | IC50 ([1]; −140 mV) | IC50 ([1]; −160 mV) | IC50 (CLC-0 E166H mutant; −80 mV) | IC50 (CLC-0 E166H mutant; −100 mV) | IC50 (CLC-0 E166H mutant; −120 mV) | IC50 (CLC-0 E166H mutant; −140 mV) | IC50 (CLC-0 E166H mutant; −160 mV) | IC50 (CLC-0 E166I mutant; −40 mV) | IC50 (CLC-0 E166I mutant; −60 mV) | IC50 (CLC-0 E166I mutant; −80 mV) | IC50 (CLC-0 E166I mutant; −100 mV) | IC50 (CLC-0 E166I mutant; −120 mV) | IC50 (CLC-0 E166I mutant; −140 mV) | IC50 (CLC-0 E166I mutant; −160 mV) | further results
O=C(O)COc1ccc(Cl)cc1 [CPA, p-chlorophenoxy acetate] | 581 ± 94 µM | 349 ± 15 µM | 186 ± 7 µM | 104 ± 3 µM | 61 ± 2 µM | 38 ± 1 µM | 26 ± 1 µM | 2870 ± 150 µM | 1450 ± 110 µM | 740 ± 80 µM | 390 ± 50 µM | 210 ± 40 µM | 1250 ± 230 µM | 683 ± 85 µM | 384 ± 41 µM | 220 ± 24 µM | 117 ± 11 µM | 68 ± 8 µM | 39 ± 4 µM | block of current ([1]; 0.3 mM CPA, −160 mV): > 90%; apparent koff ([1]; −160 mV): 17.2 s⁻¹; apparent kon ([1]; −160 mV): 630000 M⁻¹ s⁻¹; IC50 (CLC-0 E166H mutant; −40 mV): 12400 ± 520 µM; IC50 (CLC-0 E166H mutant; −60 mV): 5860 ± 260 µM
CCCCCCCC(=O)O [octanoate] | 88.5 ± 17.1 µM | 43.1 ± 6.4 µM | 20.7 ± 3.4 µM | 10.2 ± 1.8 µM | 5.6 ± 1.1 µM | 3.5 ± 0.8 µM | 2 ± 0.5 µM | 29600 ± 1300 µM | 18400 ± 810 µM | 11500 ± 570 µM | 7020 ± 400 µM | 4570 ± 280 µM | 218 ± 49 µM | 136 ± 26 µM | 79 ± 13 µM | 45 ± 7 µM | 26 ± 3 µM | 15 ± 2 µM | 9 ± 1 µM | –
